In the RNAGym collection of RNA variant scans (doi:10.1126/science.aae0568):
Variants at the floor of the assay were thinned out.

B1: tRNA (parent)
chain: GUUCCGUUGGCGUAAUGGUAACGCGUCUCCCUCCUAAGGAGAAGACUGCGGGUUCGAGUCCCGUACGGAACG

Variants of: B1
Assay: yeast fitness relative to wild type (ratio to wild type); higher = fitter; tRNA-Arg(CCU), competitive growth, 37 C, YPD
Outline: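 The tRNA-Arg(CCU) gene variants were made by chemical synthesis with a 3% per-site mutation rate at 69 sites and inserted at the native genomic locus of Saccharomyces cerevisiae. After pooling, the strains were competed in YPD at 37°C for 24 hours in six parallel replicates. Gene amplicons from the start population and each end population were read by 100-nucleotide paired-end sequencing, and Darwinian fitness relative to wild type was taken from genotype frequency changes. Genotypes needed ≥ 100 starting reads, and estimates < 0.5 were set to 0.5.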
For G23C C31A C62U A70G, the yeast fitness was no more than 0.5.
Variant G23A C30U A37C A57C has a yeast fitness of no more than 0.5.
Work on C24A C33A A37U G50C C61U yielded a yeast fitness of no more than 0.5.
Variant C24A A36G A43G has a yeast fitness of no more than 0.5.
G23C U26A C29G A36U gave a yeast fitness of 0.68.
Variant G23C A65G C66A has a yeast fitness of no more than 0.5.
For G23C C60G C61U G68A, the yeast fitness was no more than 0.5.
Variant C24A C29G U32G G38A U47A has a yeast fitness of no more than 0.5.
With G23C A37U U47C C55U C60G C66U the yeast fitness was no more than 0.5.
Variant G23A A40U A70G has a yeast fitness of 0.537.
G23C C24U A37C G50C gave a yeast fitness of no more than 0.5.
With C24A C33A C34A C62A the yeast fitness was no more than 0.5.
G23C A36U C46G C60U showed a yeast fitness of 0.591.
Work on G23A U47A U64A yielded a yeast fitness of no more than 0.5.
With G23C A37G C66A the yeast fitness was no more than 0.5.
With C22U G51C C61G A70C the yeast fitness was 0.514.
For G23C U32A C66U, the yeast fitness was no more than 0.5.
G23C C33G C46A C66A gave a yeast fitness of 0.596.
With G23C C46U C62U the yeast fitness was 0.592.
G23C G41A gave a yeast fitness of 0.716.
In the case of G23C C30G A37U C62U A65U, the yeast fitness is reported as no more than 0.5.
C22U U26A C29U U54C C66U showed a yeast fitness of no more than 0.5.
In the case of G23C C66A, the yeast fitness is reported as no more than 0.5.
For G23C C66G, the yeast fitness was no more than 0.5.
G23A A42U C61G U64A gave a yeast fitness of no more than 0.5.
For C24A C31G C62A, the yeast fitness was 0.594.
G23A C49A G58A gave a yeast fitness of no more than 0.5.
In the case of C24A A37C G38A, the yeast fitness is reported as 0.61.
Work on G23C G44C G68C yielded a yeast fitness of no more than 0.5.
Variant C22U U47A G63A has a yeast fitness of 0.503.
Variant G23U C49U C55A C66U has a yeast fitness of no more than 0.5.
Work on C22U U35A G67U yielded a yeast fitness of no more than 0.5.
Variant G23C A36U G52C has a yeast fitness of no more than 0.5.
Variant G23U has a yeast fitness of 0.779.
For G23C, the yeast fitness was 0.653.
G23A gave a yeast fitness of 0.741.
Work on C24A C33A C49U A69U yielded a yeast fitness of no more than 0.5.
Variant G23A C24U has a yeast fitness of 0.94.
Variant G23A C27U A37U has a yeast fitness of 0.58.
For G23A A42G C61U, the yeast fitness was no more than 0.5.
With C24A A43U G50A G67A the yeast fitness was no more than 0.5.
G23C G48A U64A A65U gave a yeast fitness of no more than 0.5.
With C22U U32G C34U G38U A40G C55G A70U the yeast fitness was no more than 0.5.
Work on C22U U32A C46G G52C yielded a yeast fitness of no more than 0.5.
Variant G23C U54C has a yeast fitness of 0.502.
For G23A A37U C49G C55G, the yeast fitness was 0.556.
G23A G58A showed a yeast fitness of 0.715.
G23A G58C showed a yeast fitness of 0.885.
In the case of G23C A37C A42G C46G C66U, the yeast fitness is reported as no more than 0.5.
G23A C55A gave a yeast fitness of no more than 0.5.
Variant G23C U28C C46G C62G has a yeast fitness of no more than 0.5.
G23C C34G C55G showed a yeast fitness of no more than 0.5.
With G23C U47G the yeast fitness was 0.626.
Variant G23A A40G C46G has a yeast fitness of no more than 0.5.
With G23A U47C C49U the yeast fitness was no more than 0.5.
With G23A C30U C62A G68A the yeast fitness was 0.575.
Work on C22U U35C A36C yielded a yeast fitness of no more than 0.5.
C24A A45G A65U showed a yeast fitness of 0.552.
With C24A A43G the yeast fitness was 0.597.
Variant C24A A43C has a yeast fitness of 0.55.
In the case of G23A C29G U64A, the yeast fitness is reported as no more than 0.5.
For C24A C27U A40U G44C A57U G67C, the yeast fitness was no more than 0.5.
With G23C C49G G63A the yeast fitness was no more than 0.5.
In the case of G23A C29A C31U A42G A43C U54G, the yeast fitness is reported as no more than 0.5.
G23C C27A A57U A69U gave a yeast fitness of no more than 0.5.
C22U G50U G63A showed a yeast fitness of no more than 0.5.
For C24A C27G C61U, the yeast fitness was 0.575.
Variant G23A U47A has a yeast fitness of 0.796.
G23C G51A C61G A69U gave a yeast fitness of no more than 0.5.
G23C U26G C33G A45C showed a yeast fitness of no more than 0.5.
C22U U32G C34U A40G showed a yeast fitness of 0.62.
For G23A C30U, the yeast fitness was 0.68.
For C22U G68C, the yeast fitness was 0.717.
C22U G68A showed a yeast fitness of 0.852.
In the case of C22U U53C C61G G67A A69C, the yeast fitness is reported as no more than 0.5.
With G23C C33A G50C G58C the yeast fitness was no more than 0.5.
G23A A36U A40C G52A C61G showed a yeast fitness of 0.639.
Work on G23A C34A A43U U47C yielded a yeast fitness of 0.577.
Variant G23C C29G A43U G50A A70U has a yeast fitness of no more than 0.5.
G23C G25A showed a yeast fitness of 0.818.
C24A C30U A65G C66U showed a yeast fitness of no more than 0.5.
In the case of C24A A45G C61U, the yeast fitness is reported as no more than 0.5.
Variant G23A C33G A69C has a yeast fitness of no more than 0.5.
Variant G23C C29U A36C C49G A70U has a yeast fitness of 0.53.
Variant C24A A43G G63U U64A has a yeast fitness of no more than 0.5.
In the case of G23C G50C G52A, the yeast fitness is reported as 0.698.
Work on G23A C30U G39A C60G yielded a yeast fitness of no more than 0.5.
With G23C G25C C55G the yeast fitness was no more than 0.5.
G23C C49A U59C G67A A69G gave a yeast fitness of no more than 0.5.
With G23C G39A the yeast fitness was 0.669.
In the case of G23A A57G, the yeast fitness is reported as 0.715.
Work on G23C G41C G68A yielded a yeast fitness of no more than 0.5.
For G23U C60U A65G, the yeast fitness was no more than 0.5.
Variant G23C C60G C61U has a yeast fitness of no more than 0.5.
C24A A42G gave a yeast fitness of 0.548.
With G23A C30U C55A G63A the yeast fitness was no more than 0.5.
Variant C22U G48C has a yeast fitness of 0.863.
For G23C C27G C31G, the yeast fitness was 0.608.
G23A A36G C61U A65U showed a yeast fitness of no more than 0.5.
For C24A C33A C49U U54G G56A, the yeast fitness was no more than 0.5.
With C22U U64A the yeast fitness was 0.837.
Work on G23A C33G C62A yielded a yeast fitness of 0.742.
Variant G23C A65U has a yeast fitness of 0.585.
Variant G23A C30U C62A has a yeast fitness of 0.561.
Work on G23C G56C yielded a yeast fitness of no more than 0.5.
For G23C G56A, the yeast fitness was 0.566.
Variant G23A C34U C66U has a yeast fitness of 0.586.
C22U U64C C66U showed a yeast fitness of 0.7.
C22U U35C A37C gave a yeast fitness of no more than 0.5.
Work on G23C G63A yielded a yeast fitness of 0.51.
Variant G23C G63C has a yeast fitness of 0.594.
With G23A U26G A65C the yeast fitness was no more than 0.5.
Work on G23A A36G C55G G63A A69U yielded a yeast fitness of no more than 0.5.
For G23A C62U A69U, the yeast fitness was 0.642.
Work on C24A C34U A40C yielded a yeast fitness of no more than 0.5.
Work on C22U U26A C34A A37U G48C yielded a yeast fitness of 0.799.
Work on G23C C24G C34U G39A A45C yielded a yeast fitness of no more than 0.5.
In the case of G23C C49G G51C G52A, the yeast fitness is reported as no more than 0.5.
For G23C C62G, the yeast fitness was 0.692.
With G23C C24G C34G U64A G67A the yeast fitness was no more than 0.5.
Work on G23C A36U G51C yielded a yeast fitness of no more than 0.5.
Work on G23A C29U C33G A42G yielded a yeast fitness of no more than 0.5.
Variant G23A C46A G58A has a yeast fitness of 0.566.
Work on C22U U26A U47C yielded a yeast fitness of no more than 0.5.
In the case of G23A C31G A45C G52C, the yeast fitness is reported as no more than 0.5.
Work on G23A C27U yielded a yeast fitness of 0.706.
For G23A C30U A37U G41C, the yeast fitness was 0.634.
With C22U U32G C34U A40G G58A C66U the yeast fitness was no more than 0.5.
G23A U26A U28A C29G gave a yeast fitness of no more than 0.5.
G23A C49U G63A A65C gave a yeast fitness of no more than 0.5.
With G23A C29U C30A G67A the yeast fitness was no more than 0.5.
G23C C27G C55G G56A G58A C66G A70U gave a yeast fitness of no more than 0.5.
For G23A C49U A65C, the yeast fitness was 0.523.
With C24A C27G C29A A70G the yeast fitness was no more than 0.5.
G23C A37C A45G C49G gave a yeast fitness of 0.671.
Work on G23A C49U yielded a yeast fitness of 0.735.
With C24A A36G A42G A43G G48A the yeast fitness was no more than 0.5.
Variant G23A C31U has a yeast fitness of 0.731.
Variant G23A C31G has a yeast fitness of 0.811.
With C22U G48A C55U the yeast fitness was 0.599.
G23A C27U A37U C60U C61A gave a yeast fitness of no more than 0.5.
C22U U53A gave a yeast fitness of 0.673.
C22U U53G showed a yeast fitness of no more than 0.5.
For C22U G41C, the yeast fitness was 0.698.
Variant G23C U26C A37G A40G A42G U64C has a yeast fitness of no more than 0.5.
G23A C31U C33G A65G gave a yeast fitness of no more than 0.5.
Work on C24A A36G A37G yielded a yeast fitness of no more than 0.5.
In the case of G23C C27A A57U, the yeast fitness is reported as no more than 0.5.
With C24A C34U C49A A65U the yeast fitness was no more than 0.5.
In the case of G23C C60A A70U, the yeast fitness is reported as 0.536.
In the case of G23C C24A G50A A70U, the yeast fitness is reported as no more than 0.5.
With C24A C27G C29G G52C C62U the yeast fitness was 0.567.
G23C G39C A42U G52U U53A showed a yeast fitness of no more than 0.5.
Work on G23C C31A C49G C55A yielded a yeast fitness of 0.534.
C24A C30U C55U gave a yeast fitness of no more than 0.5.
G23U A69C showed a yeast fitness of 0.695.
In the case of G23A C30A U54C C55U, the yeast fitness is reported as no more than 0.5.
C22U U32C G51A C61G showed a yeast fitness of no more than 0.5.
In the case of G23C C24A G38A C62A A69G, the yeast fitness is reported as no more than 0.5.
For G23C A43U, the yeast fitness was 0.733.
With G23C C61U C66G A70U the yeast fitness was 0.562.
With G23A A36C the yeast fitness was 0.586.
Work on G23A A36U yielded a yeast fitness of 0.536.
G23C A36C A45C G58A G68C gave a yeast fitness of no more than 0.5.
G23A A36C U47C G48C gave a yeast fitness of no more than 0.5.
In the case of G23C A40C, the yeast fitness is reported as 0.666.
G23A C30U G63A showed a yeast fitness of no more than 0.5.
